Twelve compounds from ChEMBL document CHEMBL1148673, “Peptidomimetic C5a receptor antagonists with hydrophobic substitutions at the C-terminus: increased receptor specificity and in vivo activity” (Bioorg Med Chem Lett, 2006) can be followed below.

Data set [1] is described as follows: Stability in human liver microsome after 1 hr. The format is ADME. To be noted: liver microsomes, read-out: Stability. The gist of the method: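 Compound incubated with human liver microsomes, 1 h at 37 °C; read-out is % of parent remaining.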
The subject of a further data set is J774.A1. The data set is described as follows: Inhibition of C5a-induced chemotaxis of mouse J774A.1 cells. The format is functional, cell-based. The gist of the method: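 Mouse J774A.1 cells; chemotaxis induced by C5a, inhibition measured and IC50 (µM) determined.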
Another data set addresses CYP3A4 (Homo sapiens, UniProt P08684). Put plainly: Inhibition of CYP3A4 at 10 uM. The format is ADME.
In data set [2] the target is T1, C5a anaphylatoxin chemotactic receptor 1 (Homo sapiens) (UniProt P21730).
T1 sequence (whole entry): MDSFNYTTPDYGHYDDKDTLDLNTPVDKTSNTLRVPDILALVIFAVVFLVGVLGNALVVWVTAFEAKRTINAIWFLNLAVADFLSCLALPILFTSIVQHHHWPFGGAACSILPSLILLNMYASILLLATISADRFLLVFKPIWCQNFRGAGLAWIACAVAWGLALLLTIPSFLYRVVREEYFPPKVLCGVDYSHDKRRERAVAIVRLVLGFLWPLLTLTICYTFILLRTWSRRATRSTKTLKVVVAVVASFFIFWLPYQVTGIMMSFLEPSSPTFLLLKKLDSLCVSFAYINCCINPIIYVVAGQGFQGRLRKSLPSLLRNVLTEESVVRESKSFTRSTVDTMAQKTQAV
The data set is described as follows: Agonist activity at human C5aR in CD88 transfected RBL cells at 286 uM. The format is functional, cell-based.

Data set [3] addresses T2, C5a anaphylatoxin chemotactic receptor 1 (Homo sapiens, UniProt P21730).
T2 sequence (P21730 whole entry): T1 sequence (whole entry)
The data set is described as follows: Antagonist activity at human C5aR in CD88 transfected RBL cells assessed as inhibition of C5a-induced glucosaminidase release. It is filed as functional, cell-based. An outline of the steps:
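Functional antagonism read as inhibition of glucosaminidase release stimulated by C5a from RBL cells transfected with CD88 (RBL+); IC50 in µM.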

In another data set the target is Melanocortin receptor 4 (Homo sapiens, UniProt P32245). Put plainly: Binding affinity to MC4 receptor.
Sequence of Melanocortin receptor 4 (P32245 whole entry): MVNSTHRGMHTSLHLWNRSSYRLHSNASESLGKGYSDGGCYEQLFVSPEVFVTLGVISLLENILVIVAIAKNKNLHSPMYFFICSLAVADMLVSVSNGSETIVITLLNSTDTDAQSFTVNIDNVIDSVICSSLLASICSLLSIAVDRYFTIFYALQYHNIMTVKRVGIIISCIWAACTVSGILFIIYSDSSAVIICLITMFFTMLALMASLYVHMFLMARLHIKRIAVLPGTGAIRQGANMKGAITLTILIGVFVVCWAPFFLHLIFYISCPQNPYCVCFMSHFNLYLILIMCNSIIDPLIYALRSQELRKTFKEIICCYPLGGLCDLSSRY
Data set [4] addresses T2, C5a anaphylatoxin chemotactic receptor 1. Put plainly: Antagonist activity at human C5aR expressed in human PMN cells assessed as inhibition of glucosaminidase release. The format is functional, cell-based.
The target is the same in data set [5]. Put plainly: Inhibition of C5a binding to human C5aR expressed in HEK293 cells. The format is cell-based.
In the next data set the target is Nociceptin receptor (Homo sapiens, UniProt P41146). Put plainly: Binding affinity to ORL1 receptor.
Sequence of Nociceptin receptor (P41146 whole entry): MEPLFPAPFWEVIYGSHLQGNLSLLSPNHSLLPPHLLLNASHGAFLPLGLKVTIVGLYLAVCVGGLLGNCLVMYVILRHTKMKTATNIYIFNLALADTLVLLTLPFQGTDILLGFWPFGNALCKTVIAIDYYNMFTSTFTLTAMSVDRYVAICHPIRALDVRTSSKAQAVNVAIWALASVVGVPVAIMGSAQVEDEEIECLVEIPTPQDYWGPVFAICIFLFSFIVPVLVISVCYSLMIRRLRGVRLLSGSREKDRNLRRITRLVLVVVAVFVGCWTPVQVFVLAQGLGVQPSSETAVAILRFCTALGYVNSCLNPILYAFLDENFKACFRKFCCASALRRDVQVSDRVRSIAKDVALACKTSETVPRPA
The next data set concerns the target Vasopressin V1a receptor (Homo sapiens, UniProt P37288). Put plainly: Binding affinity to V1a receptor.
A further data set addresses T3, Substance-K receptor (Homo sapiens, UniProt P21452).
T3 sequence (P21452 whole entry): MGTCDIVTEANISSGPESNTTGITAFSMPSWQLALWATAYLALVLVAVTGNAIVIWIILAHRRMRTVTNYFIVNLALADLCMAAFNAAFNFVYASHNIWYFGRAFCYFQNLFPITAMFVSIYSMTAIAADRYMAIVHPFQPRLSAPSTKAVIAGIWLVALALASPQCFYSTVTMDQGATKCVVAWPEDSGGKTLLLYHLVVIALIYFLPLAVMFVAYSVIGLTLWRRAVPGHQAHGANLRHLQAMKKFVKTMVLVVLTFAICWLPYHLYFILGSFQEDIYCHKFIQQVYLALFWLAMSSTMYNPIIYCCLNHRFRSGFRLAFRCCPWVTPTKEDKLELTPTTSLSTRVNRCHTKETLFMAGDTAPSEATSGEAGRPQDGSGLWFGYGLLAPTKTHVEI
The data set is described as follows: Binding affinity to NK2 receptor.

Where only a bound is given, the exact number is not on record here.

Sequence of CYP3A4 (P08684 whole entry): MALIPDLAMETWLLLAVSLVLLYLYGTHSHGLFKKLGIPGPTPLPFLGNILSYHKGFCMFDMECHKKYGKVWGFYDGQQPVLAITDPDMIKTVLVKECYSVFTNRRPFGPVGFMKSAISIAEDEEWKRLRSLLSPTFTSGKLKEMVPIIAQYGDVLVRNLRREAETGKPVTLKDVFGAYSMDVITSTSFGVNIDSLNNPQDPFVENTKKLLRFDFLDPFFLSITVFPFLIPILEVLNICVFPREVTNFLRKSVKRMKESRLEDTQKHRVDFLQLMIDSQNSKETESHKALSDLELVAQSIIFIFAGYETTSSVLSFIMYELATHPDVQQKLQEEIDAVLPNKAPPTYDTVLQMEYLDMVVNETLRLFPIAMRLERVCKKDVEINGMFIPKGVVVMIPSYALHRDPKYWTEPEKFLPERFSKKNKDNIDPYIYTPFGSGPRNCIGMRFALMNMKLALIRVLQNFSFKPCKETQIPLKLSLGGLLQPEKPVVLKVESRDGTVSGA
Sequence of Vasopressin V1a receptor (P37288 whole entry): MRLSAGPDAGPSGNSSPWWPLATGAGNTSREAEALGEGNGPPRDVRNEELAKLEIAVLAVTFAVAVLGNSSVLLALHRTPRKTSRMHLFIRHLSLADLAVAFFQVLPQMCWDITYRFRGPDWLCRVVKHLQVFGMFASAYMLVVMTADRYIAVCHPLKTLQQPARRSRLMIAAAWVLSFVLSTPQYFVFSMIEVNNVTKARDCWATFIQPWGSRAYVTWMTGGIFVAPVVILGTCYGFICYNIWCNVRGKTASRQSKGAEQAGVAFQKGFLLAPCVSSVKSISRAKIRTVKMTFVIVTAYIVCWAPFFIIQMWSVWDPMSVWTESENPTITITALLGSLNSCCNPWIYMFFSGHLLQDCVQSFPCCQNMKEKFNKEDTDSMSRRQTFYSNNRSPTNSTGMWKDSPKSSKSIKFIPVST

Broadly, the IC50 is the concentration at which inhibition is half-maximal. Broadly, the inhibition is the relative decrease from the control value, in per cent. A high value points to strong suppression. As to `CC(=O)N[C@@H](Cc1ccccc1)C(=O)N[C@H]1CCCNC(=O)[C@H](CCCN=C(N)N)NC(=O)[C@H](Cc2c[nH]c3ccccc23)NC(=O)[C@@H](CC2CCCCC2)NC(=O)[C@@H]2CCCN2C1=O`, the remaining at 1 h in [1] turned out to be 10%. In the data set on J774.A1, this compound returned an IC50 of 7100 nM. On CYP3A4, this compound returned an inhibition at 10 µM of 77%.

`CC(=O)N[C@@H](Cc1ccccc1)C(=O)N[C@@H](CCCN)C(=O)N1CCC[C@H]1C(=O)N[C@H](CCC(C)C)C(=O)N[C@H](Cc1cccc(Cl)c1)C(=O)N[C@H](Cc1ccccc1)C(N)=O` returned an Activity in [2] of 1.2%.

Consider `CC(=O)N[C@@H](Cc1ccccc1)C(=O)N[C@@H](CCCN)C(=O)N1CCC[C@H]1C(=O)N[C@H](CCC(C)C)C(=O)N[C@H](Cc1csc2ccccc12)C(=O)N[C@H](Cc1ccccc1)C(N)=O`, for which the Activity in data set [2] came to 0%.

Regarding `CC(=O)N[C@@H](Cc1ccccc1)C(=O)N[C@@H](CCCN)C(=O)N1CCC[C@H]1C(=O)N[C@@H](CCC(C)C)C(=O)N[C@H](Cc1ccc(F)cc1)C(=O)N[C@H](Cc1ccccc1)C(N)=O`, in [2], the Activity is 0%.

In turn, `CC(=O)N[C@@H](Cc1ccccc1)C(=O)N[C@@H](CCCN)C(=O)N1CCC[C@H]1C(=O)N[C@H](CCC(C)C)C(=O)N[C@H](Cc1ccc(Cl)c(Cl)c1)C(=O)N[C@H](Cc1ccccc1)C(N)=O` gave an Activity in [2] of 7.2%.

In the case of `CC(=O)N[C@@H](Cc1ccccc1)C(=O)N[C@@H](CCCN)C(=O)N1CCC[C@H]1C(=O)N[C@H](CCC(C)C)C(=O)N[C@H](Cc1c[nH]c2ccccc12)C(=O)N[C@H](Cc1ccccc1)C(N)=O`, the Activity in [2] was 0%.

Turning to `CC(=O)N[C@@H](Cc1ccccc1)C(=O)N[C@@H](CCCN)C(=O)N1CCC[C@H]1C(=O)N[C@H](CCC(C)C)C(=O)N[C@@H](Cc1cccc(Cl)c1)C(=O)N[C@@H](Cc1ccccc1)C(N)=O`, in [1], the remaining at 1 h stood at 62%. Moreover, the IC50 in data set [3] was found to be 60 nM.

In the case of `CC(=O)N[C@@H](Cc1ccccc1)C(=O)N[C@@H](CCCN)C(=O)N1CCC[C@H]1C(=O)N[C@H](CCC(C)C)C(=O)N[C@@H](Cc1ccc(Cl)c(Cl)c1)C(=O)N[C@@H](Cc1ccccc1)C(N)=O`, the remaining at 1 h in data set [1] worked out at 49%. Besides, the IC50 in [3] is 116 nM.

In the case of `CC(=O)N[C@@H](Cc1ccccc1)C(=O)N[C@@H](CCCN)C(=O)N1CCC[C@H]1C(=O)N[C@H](CCC(C)C)C(=O)N[C@@H](Cc1c[nH]c2ccccc12)C(=O)N[C@@H](Cc1ccccc1)C(N)=O`, the remaining at 1 h in data set [1] was determined as 37%. Also, the IC50 in data set [3] turned out to be 63 nM.

`CC(C)CC[C@H](NC(=O)[C@@H]1CCCN1C(=O)[C@H](CCCN)NC(=O)[C@H](Cc1ccccc1)NC(=O)[C@@H]1CC(=O)NC(=O)N1)C(=O)N[C@@H](Cc1ccc(F)cc1)C(=O)N[C@H](Cc1ccccc1)C(N)=O` showed an Activity in data set [2] of 0%.

On to `CC(C)CC[C@@H](NC(=O)[C@@H]1CCCN1C(=O)[C@H](CCCN)NC(=O)[C@H](Cc1ccccc1)NC(=O)[C@@H]1CC(=O)NC(=O)N1)C(=O)N[C@@H](Cc1ccc(F)cc1)C(=O)N[C@@H](Cc1ccccc1)C(N)=O`, for which the IC50 at Melanocortin receptor 4 was 13000 nM; in [4] it was 41 nM; in [5], 111 nM; on Nociceptin receptor, greater than 50000 nM; on Vasopressin V1a receptor, 740 nM; in data set [3], 39 nM. The half-inhibitory concentration (IC50) is 710 nM at Substance-K receptor and 420 nM in the data set with J774.A1. In addition, the remaining at 1 h in [1] stood at 80%. At CYP3A4, this compound showed an inhibition at 10 µM of 38%.

With `CC(=O)N[C@@H](Cc1ccccc1)C(=O)N[C@@H](CCCN)C(=O)N1CCC[C@H]1C(=O)N[C@H](CCC(C)C)C(=O)N[C@@H](Cc1ccc(F)cc1)C(=O)N[C@@H](Cc1ccccc1)C(N)=O`, the remaining at 1 h in data set [1] came to 65%. In addition, the IC50 in data set [3] worked out at 71 nM.
